# Results as given in paper PMC3220786 (ACS Chemical Biology, 2011).
# Where a SMILES comes first, the peptide text is derived from it. [ ]: non-standard residue; d: D form. The star is where a group is joined. NHCH2CH2OH = OCCN*; For = O=C*
# Assays:
# P. falciparum 3D7 strain = experiment: SYBR Green parasite proliferation assay, 3D7; type: cell-based, Plasmodium falciparum; details: CC50 Ba/F3 / IC50 P. falciparum 3D7
# [1] = Cytotoxicity, Ba/F3 cells; type: cell-based, murine; details: mouse
# [2] = tested on: Murine pro-B cell line Ba/F3; experiment: Cytotoxicity, Ba/F3 cells; type: cell-based; details: read-out: mammalian cell line CC50; Ba/F3; CellTiter Glo reagent
# P. falciparum DEC-R line = experiment: SYBR Green proliferation assay, decoquinate-resistant; type: cell-based, Plasmodium falciparum; details: loss of potency against decoquinate-resistant clone
# [3] = tested on: P. yoelii (17XNL strain) sporozoites; experiment: Prophylaxis activity test in sporozoite-infected mice; type: in vivo, ICR female mouse
# Outline: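 ICR female mice (7 weeks, 26–36 g) received 50,000 P. yoelii 17XNL sporozoites via the tail vein. Immediately afterwards they were given a single oral gavage dose of test compound at 50 mg kg–1 in corn oil (5 mice). Parasitemia was checked daily by Giemsa-stained tail-snip blood microscopy. Prepatent period = first day parasitemia was seen. Mice were euthanized above 20% parasitemia.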
# [4] = tested on: P. yoelii sporozoites in HepG2-A16-CD81EGFP cells; type: cell-based, Plasmodium yoelii; details: for IC50: Plasmodium yoelii, in Homo sapiens, read-out: IC50, liver stage
# [5] = tested on: P. falciparum ATQ-R lines (cytochrome b mutants); experiment: SYBR Green proliferation assay, atovaquone-resistant; type: cell-based, Plasmodium falciparum; details: for loss of potency, F267V mutant / loss of potency, residue 144 mutant / loss of potency, triple mutant (M133I/V140T/L181V): ATQ-R line vs parental 3D7; for loss of potency, residue 133 mutants (M133I, M133V) / shift of IC50 across ATQ-R lines (control compounds): ATQ-R lines vs parental 3D7
# P. falciparum D10attB = experiment: SYBR Green proliferation assay, parental D10attB line; type: cell-based; details: Plasmodium falciparum, read-out: IC50 values, D10attB
# Outline: (§1)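 Blood-stage P. falciparum D10attB parental line and ScDHOD-D10attB transgenic line (single integrated copy of yeast DHOD gene) were tested in the SYBR Green proliferation assay. IC50 values are means ± SD of three independent experiments, each in duplicate. The shift compares the transgenic IC50 with the parental IC50.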
# [6] = target: T1, P. yoelii cytochrome c reductase (Plasmodium yoelii, UniProt Q7PDA7); experiment: Ubiquinol-cytochrome c oxidoreductase; type: biochemical
# T1 sequence (Q7PDA7 1-376): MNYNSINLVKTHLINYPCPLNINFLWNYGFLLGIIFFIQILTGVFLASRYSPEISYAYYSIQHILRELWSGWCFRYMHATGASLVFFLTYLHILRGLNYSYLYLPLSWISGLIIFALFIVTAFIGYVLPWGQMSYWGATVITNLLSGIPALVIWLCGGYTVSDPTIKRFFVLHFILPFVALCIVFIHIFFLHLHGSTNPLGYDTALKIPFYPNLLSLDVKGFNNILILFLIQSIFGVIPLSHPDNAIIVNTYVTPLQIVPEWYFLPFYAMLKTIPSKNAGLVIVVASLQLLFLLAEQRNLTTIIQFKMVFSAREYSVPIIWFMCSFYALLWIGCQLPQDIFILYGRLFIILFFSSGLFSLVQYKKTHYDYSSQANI
# T1 sequence (V7P9V8 31-357 partner): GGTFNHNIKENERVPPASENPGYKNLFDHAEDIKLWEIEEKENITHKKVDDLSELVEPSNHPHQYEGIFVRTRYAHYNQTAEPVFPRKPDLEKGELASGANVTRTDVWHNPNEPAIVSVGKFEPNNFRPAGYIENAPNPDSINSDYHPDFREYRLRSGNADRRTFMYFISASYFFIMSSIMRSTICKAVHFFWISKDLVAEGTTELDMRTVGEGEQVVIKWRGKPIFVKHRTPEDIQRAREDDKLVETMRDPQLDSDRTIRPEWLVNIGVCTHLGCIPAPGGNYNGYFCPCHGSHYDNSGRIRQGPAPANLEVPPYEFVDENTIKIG
# T1 sequence (Q7RJI2 1-394 partner): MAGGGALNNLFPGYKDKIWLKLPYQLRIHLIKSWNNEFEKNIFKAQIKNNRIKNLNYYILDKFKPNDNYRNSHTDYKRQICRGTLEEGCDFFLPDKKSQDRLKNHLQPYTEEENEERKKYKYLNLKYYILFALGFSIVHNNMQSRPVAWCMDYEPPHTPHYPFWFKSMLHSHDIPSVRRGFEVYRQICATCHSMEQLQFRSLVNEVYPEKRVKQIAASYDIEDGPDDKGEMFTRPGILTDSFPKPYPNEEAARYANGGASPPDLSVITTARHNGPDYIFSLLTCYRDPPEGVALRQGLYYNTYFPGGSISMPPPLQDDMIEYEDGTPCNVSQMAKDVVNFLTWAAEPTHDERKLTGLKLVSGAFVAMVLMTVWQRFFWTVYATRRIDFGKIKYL
# [7] = chickens, iv; cited from earlier work
# [8] = tested on: P. falciparum ScDHOD-D10attB; experiment: SYBR Green proliferation assay, transgenic ScDHOD-D10attB line; type: cell-based, Plasmodium falciparum; details: for IC50: Plasmodium falciparum, read-out: IC50 values, ScDHOD-D10attB; for shift in IC50, ScDHOD-D10attB vs parental line: transgenic parasites expressing yeast dihydroorotate dehydrogenase
# Outline: as §1
compound,measurement,setting,value
CCOC(=O)c1cnc2cc(OCC3CC3)c(OCC3CC3)cc2c1O [Ciproquinate],therapeutic index CC50/IC50,P. falciparum 3D7 strain,>156
same,CC50 at 3 days,[1]; Ba/F3 cells,> 1250 nM
CC1=C[C@H]2O[C@@H]3C[C@H]4OC(=O)/C=C\C=C\C(=O)OCC/C(C)=C/C(=O)OC[C@@]2(CC1)[C@]4(C)[C@]31CO1 [Verrucarin J],therapeutic index CC50/IC50,P. falciparum 3D7 strain,12.1
CCCOC(=O)C[N+](C)(C)CCOCCCCCCCCCCOCC[N+](C)(C)CC(=O)OCCC [Prodeconium],therapeutic index CC50/IC50,P. falciparum 3D7 strain,>156
same,CC50,[2],> 6250 nM
Muconomycin B,therapeutic index CC50/IC50,P. falciparum 3D7 strain,12.5
same,CC50,[2],30 nM
CCCCCCCCCCOc1cc2c(O)c(C(=O)OCC)cnc2cc1OCC [Decoquinate],"fold change in IC50, DEC-R clone vs parental 3D7",P. falciparum DEC-R line,90 fold
same,prepatent period (day at which parasitemia was first observed),"[3]; single oral dose with 50,000 sporozoites i.v.",8 days
same,fold increase in liver stage activity over atovaquone,[4],10 fold
same,IC50,[4],0.177 nM
same,"loss of potency, F267V mutant",[5],2 fold
same,"loss of potency, residue 144 mutant",[5],no effect
same,"loss of potency, triple mutant (M133I/V140T/L181V)",[5],5 fold
same,"loss of potency, residue 133 mutants (M133I, M133V)",[5],did not alter
same,IC50,P. falciparum D10attB,5.3 ± 1.24 nM
same,IC50,[6],97 nM
same,therapeutic index CC50/IC50,P. falciparum 3D7 strain,">2,500"
same,therapeutic index CC50/IC50,P. falciparum 3D7 strain; listed as decoquinate,"> 2,500"
same,t1/2,[7],9 to 22 h
same,IC50,[8],> 1000 nM
same,CC50 at 3 days,[1]; Ba/F3 cells,> 12500 nM
CCCCCCC[N+](CC)(CC)CCCCc1ccc(Cl)cc1 [Clofilium],therapeutic index CC50/IC50,P. falciparum 3D7 strain,>2.4
same,CC50 at 3 days,[1]; Ba/F3 cells,> 1250 nM
Cl.Cl.O=C(Nc1ccc(C2=NCCCN2)cc1)c1ccc(C(=O)Nc2ccc(C3=NCCCN3)cc2)cc1 [NSC 57153],therapeutic index CC50/IC50,P. falciparum 3D7 strain,1.1
same,CC50,[2],550 nM
COc1ccc(C[C@H]2NC[C@H](O)[C@H]2OC(C)=O)cc1 [Anisomycin],shift of IC50 across ATQ-R lines (control compounds),[5],nearly invariable
same,"shift in IC50, ScDHOD-D10attB vs parental line",[8],no shift
CC(C)[C@@H]1NC(=O)[C@H](C)OC(=O)[C@@H](C(C)C)NC(=O)[C@@H](C(C)C)OC(=O)[C@H](C(C)C)NC(=O)[C@H](C)OC(=O)[C@@H](C(C)C)NC(=O)[C@@H](C(C)C)OC(=O)[C@H](C(C)C)NC(=O)[C@H](C)OC(=O)[C@@H](C(C)C)NC(=O)[C@@H](C(C)C)OC1=O [Valinomycin],therapeutic index CC50/IC50,P. falciparum 3D7 strain,12.8
same,CC50 at 3 days,[1]; Ba/F3 cells,91 nM
COC[C@H]1C(=O)NCC(=O)N2NCCC[C@H]2C(=O)N(O)[C@H](C)C(=O)O[C@@H](C(C)C)[C@H](NC(=O)[C@](C)(O)[C@]2(O)CC[C@@H](CC(C)C)[C@H](C)O2)C(=O)N2NCCC[C@@H]2C(=O)N1O [Aurantimycin A],therapeutic index CC50/IC50,P. falciparum 3D7 strain,0.5
same,CC50,[2],45 nM
CC(C)C[C@@H](NC(=O)[C@H](C)NC(=O)CNC(=O)[C@@H](NC=O)C(C)C)C(=O)N[C@@H](C)C(=O)N[C@@H](C(=O)N[C@H](C(=O)N[C@@H](C(=O)N[C@@H](Cc1c[nH]c2ccccc12)C(=O)N[C@H](CC(C)C)C(=O)N[C@@H](Cc1c[nH]c2ccccc12)C(=O)N[C@H](CC(C)C)C(=O)N[C@@H](Cc1c[nH]c2ccccc12)C(=O)N[C@H](CC(C)C)C(=O)N[C@@H](Cc1c[nH]c2ccccc12)C(=O)NCCO)C(C)C)C(C)C)C(C)C [Gramicidin A] (For-VGA[dL]A[dV]V[dV]W[dL]W[dL]W[dL]W-NHCH2CH2OH),CC50 at 3 days,[1]; Ba/F3 cells (murine pro-B cell line),110 nM
O=C1C(O)=C([C@H]2CC[C@H](c3ccc(Cl)cc3)CC2)C(=O)c2ccccc21 [atovaquone],"fold change in IC50, DEC-R clone vs parental 3D7",P. falciparum DEC-R line,4 fold
same,protection / survival of mice,"[3]; single oral dose (decoquinate 50 mg kg-1, atovaquone 2.5 mg kg-1)",completely protected
same,IC50,[4],1.7 nM
same,"loss of potency, F267V mutant",[5],20 fold
same,"loss of potency, residue 144 mutant",[5],~200 fold
same,"loss of potency, triple mutant (M133I/V140T/L181V)",[5],2000 fold
same,"loss of potency, residue 133 mutants (M133I, M133V)",[5],~16 fold
same,IC50,P. falciparum D10attB,0.512 ± 0.164 nM
same,IC50,[6],7.6 nM
same,IC50,[8],> 1000 nM
same,"shift in IC50, ScDHOD-D10attB vs parental line",[8],> 1900 fold
CCN(CC)CCOc1ccc2c(c1)C(=O)c1cc(OCCN(CC)CC)ccc1-2 [Tilorone],therapeutic index CC50/IC50,P. falciparum 3D7 strain,>12.5
same,CC50 at 3 days,[1]; Ba/F3 cells,> 12500 nM
C[C@@H]1C[C@H](C)C[C@H](C)[C@@H](O)CC(=O)O[C@H]([C@@H]2CCC[C@H]2C(=O)O)C/C=C/C=C(/C#N)[C@H](O)[C@@H](C)C1 [Borrelidin],therapeutic index CC50/IC50,P. falciparum 3D7 strain,11.6
same,CC50 at 3 days,[1]; Ba/F3 cells,959 nM
COc1ccc2cc3[n+](cc2c1OC)CCc1cc2c(cc1-3)OCO2 [Berberine],therapeutic index CC50/IC50,P. falciparum 3D7 strain,0.6
same,CC50 at 3 days,[1]; Ba/F3 cells,320 nM
OC(c1cc(C(F)(F)F)nc2c(C(F)(F)F)cccc12)C1CCCCN1 (centres unmarked) [mefloquine],shift of IC50 across ATQ-R lines (control compounds),[5],2 fold
same,IC50,P. falciparum D10attB,7.88 ± 1.64 nM
same,IC50,[8],4.02 ± 1.4 nM
same,"shift in IC50, ScDHOD-D10attB vs parental line",[8],slight increase in mefloquine sensitivity
N=C(N)NCCCCCCCCCCNC(=N)N [Synthalin],therapeutic index CC50/IC50,P. falciparum 3D7 strain,>200
same,CC50 at 3 days,[1]; Ba/F3 cells,> 5400 nM
CCC(Cc1cnc2nc(N)nc(N)c2n1)c1ccc(C(=O)N[C@@H](CCC(=O)O)C(=O)O)cc1 (some centres unmarked) [Edatrexate],therapeutic index CC50/IC50,P. falciparum 3D7 strain,0.1
same,CC50 at 3 days,[1]; Ba/F3 cells,5 nM
"O[Si](CCCN1CCCCC1)(c1ccccc1)C1CCCCC1 (centres unmarked) [HHSiD, Hexahydro-sila-difenidol]",therapeutic index CC50/IC50,P. falciparum 3D7 strain,>16.4
same,CC50,[2],> 1250 nM
CN(C)c1ccc(C(=C2C=CC(=[N+](C)C)C=C2)c2ccc(N(C)C)cc2)cc1 [Gentian violet],therapeutic index CC50/IC50,P. falciparum 3D7 strain,>4
same,CC50 at 3 days,[1]; Ba/F3 cells,> 1250 nM
CCCCCCCCNC(C)C(O)c1ccc(SC(C)C)cc1 (centres unmarked) [Suloctidil],therapeutic index CC50/IC50,P. falciparum 3D7 strain,0.6
same,CC50 at 3 days,[1]; Ba/F3 cells,970 nM
COc1ccc(C[C@H](N)C(=O)N[C@H]2[C@@H](O)[C@H](n3cnc4c(N(C)C)ncnc43)O[C@@H]2CO)cc1 [Puromycin],therapeutic index CC50/IC50,P. falciparum 3D7 strain,>14.2
same,CC50 at 3 days,[1]; Ba/F3 cells,> 1250 nM
CO\C=C(C(=O)OC)/C(C)=C\C=C\c1ccc(Cl)c(OC)c1 [Strobilurin B],therapeutic index CC50/IC50,P. falciparum 3D7 strain,13.5
same,CC50,[2],3100 nM
